Tests used:
[1] = Dissociation constant, pKa by spectrophotometry; assay type: physicochemical
Plasmodium falciparum [2] = assay: Antiplasmodial activity against chloroquine-resistant Plasmodium falciparum W2 assessed as inhibition of [3H]hypoxanthine incorporation; assay type: functional, organism-based
Plasmodium falciparum [3] = assay: Antiplasmodial activity against chloroquine-resistant Plasmodium falciparum Bre1 assessed as inhibition of [3H]hypoxanthine incorporation; assay type: functional, organism-based
[4] = Inhibition of beta-hematin formation after 18 hrs; assay type: functional
How it was run: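 Modified BHIA: 8 mM hemin in DMSO (0.4 µmol per tube) was mixed with compounds in DMSO or DMSO/MeOH (1:1) at 0–10 molar equivalents to hemin, in triplicate. Acetate buffer held pH 5, and water-only controls were run. Hematin was quantified after serial dilution in 0.1 M NaOH, by absorbance at 405 nm. IC50 was taken as the concentration inhibiting crystallization by 50%.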

[5] = Selectivity index, ratio of IC50 for human KB cells to IC50 for chloroquine-resistant Plasmodium falciparum Bre1; assay type: toxicity, cell-based; details: read-out: Ratio IC50
How it was run: (§1)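 SI is the ratio of the KB-cell IC50 to the parasite [3H]hypoxanthine IC50 for the given strain. KB cells were grown in D-MEM with 10% FCS and antibiotics under 5% CO2 and plated at 650 cells/well. After 24 h they were treated with compounds in DMSO (0.5 nM to 10 µM; 1% DMSO final) for 72 h. MTS was then added for 3 h at 37 °C and A490 was read against controls. IC50 runs were done in separate duplicate.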

[6] = Selectivity index, ratio of IC50 for human KB cells to IC50 for chloroquine-resistant Plasmodium falciparum FCR3/Gambia; assay type: toxicity, cell-based; details: read-out: Ratio IC50; how it was run: as §1
[7] = Selectivity index, ratio of IC50 for human KB cells to IC50 for chloroquine-resistant Plasmodium falciparum W2; assay type: toxicity, cell-based; details: read-out: Ratio IC50; how it was run: as §1
[8] = Binding affinity to synthetic hematin by spectrophotometry
How it was run: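 Monomeric hematin solution: hematin in 0.1 M NaOH with DMSO and 0.02 M sodium phosphate buffer (pH 6.0), made up with water. Drug and hematin were mixed at 10 molar ratios. Complex stoichiometry and dissociation constant Kd were determined by spectrophotometric methods.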

Plasmodium falciparum [9] = assay: Antiplasmodial activity against chloroquine-resistant Plasmodium falciparum FCR3/Gambia assessed as inhibition of [3H]hypoxanthine incorporation; assay type: functional, organism-based; details: FCR-3/Gambia
KB = assay: Cytotoxicity against human KB cells after 72 hrs by MTS assay; assay type: cell-based
How it was run: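 KB cells were grown in D-MEM with 10% fetal calf serum, penicillin, streptomycin and fungizone, under 5% CO2. They were seeded at 650 cells/well and dosed 24 h later with compounds in DMSO, from 0.5 nM upward; controls got DMSO (1% final). MTS was added for 3 h at 37 °C and absorbance read at 490 nm as % of control. IC50 came from separate duplicate experiments.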

[10] = Selectivity index, ratio of IC50 for human KB cells to IC50 for chloroquine-sensitive Plasmodium falciparum 3D7; assay type: toxicity, cell-based; details: read-out: Ratio IC50; how it was run: as §1
Plasmodium falciparum [11] = assay: Antiplasmodial activity against chloroquine-sensitive Plasmodium falciparum 3D7 assessed as inhibition of [3H]hypoxanthine incorporation; assay type: functional, organism-based

Structure (SMILES)	pKa [1]	IC50 (Plasmodium falciparum [2])	IC50 (Plasmodium falciparum [3])	IC50 [4]	selectivity ratio [5]	selectivity ratio [6]	selectivity ratio [7]	Kd [8]	IC50 (Plasmodium falciparum [9])	IC50 (KB)	selectivity ratio [10]	IC50 (Plasmodium falciparum [11])
CCCCCCCNc1c2ccc(Cl)cc2nc2ccc(OC)cc12	7.5	27.2 µM	16.3 µM	1500 µM	0.05	0.06	0.02	5.4 µM	14.6 µM	0.85 µM	0.04	18.1 µM
COc1ccc2nc3cc(Cl)ccc3c(NCCN)c2c1	7.94	0.25 µM	0.28 µM	4600 µM	7	6	8	4.2 µM	0.33 µM	2.07 µM	50	0.042 µM
CCN(CC)CCCC(C)Nc1ccnc2cc(Cl)ccc12 (stereo not drawn) [CHLOROQUINE]	–	–	–	900 µM	–	–	–	5.4 µM	–	22.5 µM	–	–
NCCCCCCNc1c2ccccc2nc2ccccc12	9.86	0.6 µM	0.43 µM	300 µM	1.8	2.2	1.3	4.6 µM	0.36 µM	0.79 µM	0.7	1.13 µM
COc1ccc2nc3cc(Cl)ccc3c(NCCCCCCNc3c4ccc(Cl)cc4nc4ccc(OC)cc34)c2c1	8.23	4.55 µM	1.11 µM	1300 µM	0.045	0.05	0.01	20 µM	1.01 µM	0.05 µM	–	3.39 µM
COc1ccc2nc3cc(Cl)ccc3c(NCCCCCCN)c2c1	9.2	–	–	400 µM	4.1	3.5	3.9	4.4 µM	–	0.7 µM	5.4	–
COc1ccc2nc3cc(Cl)ccc3c(NCCCCN)c2c1	9.1	0.25 µM	0.3 µM	1000 µM	2	2.4	2.4	8.1 µM	0.25 µM	0.6 µM	8.9	0.067 µM
NCCCCCCCC(=O)Nc1c2ccccc2nc2ccccc12	4.59	50 µM	26.7 µM	1100 µM	2	1.8	1.1	–	28.6 µM	52.9 µM	1.3	41.9 µM
NCCC(=O)NCCC(=O)Nc1c2ccccc2nc2ccccc12	4.53	20.9 µM	21.6 µM	1800 µM	2.8	3.4	2.9	4 µM	17.8 µM	60.1 µM	1.5	40.9 µM
